Test results as given in ChEMBL document CHEMBL4622915, “Design and synthesis of C-12 dithiocarbamate andrographolide analogues as an anticancer agent” (Bioorg Med Chem Lett, 2020).

Experiments:
Assay type in all cases: functional, cell-based
P388 = assay: Anticancer activity against mouse P388 cells assessed as reduction in cell viability measured after 48 hrs by SRB assay; conditions: P388, 48 h
Method in brief: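 Suspension cells seeded at 10^4 cells/well and exposed 48 h to compound at 0.1–50 μM, dissolved in DMSO (less than 0.05%). Ellipticine served as positive control. Then washed, TCA-fixed, stained with 0.4% SRB in 1% acetic acid. Protein-bound dye extracted and absorbance read at 515 nm; IC50 taken.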

KB = assay: Anticancer activity against human KB cells assessed as reduction in cell viability measured after 72 hrs by SRB assay
Method in brief: (§1)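 Adherent cells seeded at 10^4 cells/well and exposed 72 h to compound at 0.1–50 μM, dissolved in DMSO (less than 0.05%). Ellipticine served as positive control. Afterwards cells washed, fixed with TCA, stained with 0.4% SRB in 1% acetic acid. Bound dye extracted and OD read at 515 nm; IC50 derived.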

HT-29 = assay: Anticancer activity against human HT-29 cells assessed as reduction in cell viability measured after 72 hrs by SRB assay; conditions: HT-29, 72 h; method in brief: as §1
MCF7 = assay: Anticancer activity against human MCF7 cells assessed as reduction in cell viability measured after 72 hrs by SRB assay; conditions: MCF7, 72 h; method in brief: as §1
A549 = assay: Anticancer activity against human A549 cells assessed as reduction in cell viability measured after 72 hrs by SRB assay; conditions: A549, 72 h; method in brief: as §1
[1] = Anticancer activity against rat ASK cells assessed as reduction in cell viability measured after 72 hrs by SRB assay; method in brief: as §1
[2] = Anticancer activity against human KKU-M213 cells assessed as reduction in cell viability measured after 72 hrs by SRB assay; conditions: KKU-M213, 72 h; method in brief: as §1
HuCC-A1 = assay: Anticancer activity against human HuCCa1 cells assessed as reduction in cell viability measured after 72 hrs by SRB assay; conditions: HuCC-A1, 72 h; method in brief: as §1
[3] = Anticancer activity against human KKU055 cells assessed as reduction in cell viability measured after 72 hrs by SRB assay; method in brief: as §1

| Compound | IC50 (P388) | IC50 (KB) | IC50 (HT-29) | IC50 (MCF7) | IC50 (A549) | IC50 [1] | IC50 [2] | IC50 (HuCC-A1) | IC50 [3] |
| --- | --- | --- | --- | --- | --- | --- | --- | --- | --- |
| C=C1CC[C@@H]2[C@](C)(CO)[C@H](O)CC[C@@]2(C)[C@@H]1C/C=C1/C(=O)OC[C@H]1O [ANDROGRAPHOLIDE] | 6.52 µM | 31.7 µM | 8.91 µM | 8.48 µM | 32 µM | 34.8 µM | 9.36 µM | 23.6 µM | 17.7 µM |
| C=C1CC[C@@H]2[C@](C)(COC(C)=O)[C@H](OC(C)=O)CC[C@@]2(C)[C@@H]1C[C@H](SC(=S)N1CCc2ccccc2C1c1ccccc1)C1=CCOC1=O (stereo partly specified) | 5.33 µM | 18.1 µM | 9.63 µM | 5.6 µM | 29.8 µM | 23.4 µM | 6.81 µM | 9.39 µM | 6.44 µM |
| C=C1CC[C@@H]2[C@](C)(COC(C)=O)[C@H](OC(C)=O)CC[C@@]2(C)[C@@H]1C[C@H](SC(=S)N1CCN(Cc2ccc3c(c2)OCO3)CC1)C1=CCOC1=O | 4.58 µM | 21.4 µM | 7.91 µM | 5.68 µM | 29.5 µM | 14.9 µM | 7.51 µM | 11.6 µM | 9.75 µM |
| C=C1CC[C@@H]2[C@](C)(COC(C)=O)[C@H](OC(C)=O)CC[C@@]2(C)[C@@H]1C[C@H](SC(=S)N(CC)Cc1ccncc1)C1=CCOC1=O | 5.85 µM | 17.1 µM | 4.29 µM | 2.48 µM | 9.42 µM | 18 µM | 5.66 µM | 7.07 µM | 4.05 µM |
| C=C1CC[C@@H]2[C@](C)(COC(C)=O)[C@H](OC(C)=O)CC[C@@]2(C)[C@@H]1C[C@H](SC(=S)N1CCC(Cc2ccccc2)CC1)C1=CCOC1=O | 4.85 µM | 33.6 µM | 15.3 µM | 5.46 µM | 29.1 µM | 28.5 µM | 6.76 µM | 19.7 µM | 6.42 µM |
| C=C1CC[C@@H]2[C@](C)(COC(C)=O)[C@H](OC(C)=O)CC[C@@]2(C)[C@@H]1C[C@H](SC(=S)N1CCOCC1)C1=CCOC1=O | 5.74 µM | 5.96 µM | 4.14 µM | 2.93 µM | 14.8 µM | 9.25 µM | 5.16 µM | 4.79 µM | 5.24 µM |
| Cc1c2ccncc2c(C)c2c1[nH]c1ccccc12 [ELLIPTECINE] | 1.79 µM | 1.92 µM | 2.16 µM | 1.79 µM | 2.25 µM | 2.19 µM | 1.81 µM | 2.43 µM | 2.43 µM |
| C=C1CC[C@@H]2[C@](C)(COC(C)=O)[C@H](OC(C)=O)CC[C@@]2(C)[C@@H]1C[C@H](SC(=S)N1CCN(C(c2ccccc2)c2ccc(Cl)cc2)CC1)C1=CCOC1=O (stereo partly specified) | 22.6 µM | > 50 µM | > 50 µM | 21.7 µM | > 50 µM | > 50 µM | > 50 µM | > 50 µM | 27.7 µM |
| C=C1CC[C@@H]2[C@](C)(COC(C)=O)[C@H](OC(C)=O)CC[C@@]2(C)[C@@H]1C/C=C1/C(=O)OC[C@H]1OC(C)=O | 6.64 µM | 28.1 µM | 21.6 µM | 7.95 µM | > 50 µM | 22.5 µM | 14.8 µM | 20.1 µM | 5.02 µM |
| C=C1CC[C@@H]2[C@](C)(COC(C)=O)[C@H](OC(C)=O)CC[C@@]2(C)[C@@H]1C[C@H](SC(=S)N1CCN(C(c2ccc(F)cc2)c2ccc(F)cc2)CC1)C1=CCOC1=O | 14.3 µM | 42.5 µM | > 50 µM | 24.2 µM | > 50 µM | > 50 µM | 29.2 µM | > 50 µM | 28.3 µM |
| C=C1CC[C@@H]2[C@](C)(COC(C)=O)[C@H](OC(C)=O)CC[C@@]2(C)[C@@H]1C[C@H](SC(=S)N(C)Cc1ccccc1)C1=CCOC1=O | 2.17 µM | 25.3 µM | 6.22 µM | 0.59 µM | 6.94 µM | 6.92 µM | 4.83 µM | 8.63 µM | 1.36 µM |
| C=C1CC[C@@H]2[C@](C)(COC(C)=O)[C@H](OC(C)=O)CC[C@@]2(C)[C@@H]1C[C@H](SC(=S)N(C)Cc1ccc(F)cc1)C1=CCOC1=O | 3.59 µM | 25.7 µM | 6.14 µM | 0.68 µM | 11.6 µM | 16.9 µM | 5.15 µM | 7.78 µM | 3.04 µM |
| C=C1CC[C@@H]2[C@](C)(COC(C)=O)[C@H](OC(C)=O)CC[C@@]2(C)[C@@H]1C[C@H](SC(=S)N(Cc1ccccc1)C(C)C)C1=CCOC1=O | 4.06 µM | 24.8 µM | 6.73 µM | 3.75 µM | 22.5 µM | 20.3 µM | 5.52 µM | 8.64 µM | 5.29 µM |
| C=C1CC[C@@H]2[C@](C)(COC(C)=O)[C@H](OC(C)=O)CC[C@@]2(C)[C@@H]1C[C@H](SC(=S)N1CCN(C(c2ccccc2)c2ccccc2)CC1)C1=CCOC1=O | 36.5 µM | > 50 µM | > 50 µM | 42.3 µM | > 50 µM | > 50 µM | > 50 µM | > 50 µM | > 50 µM |
| C=C1CC[C@@H]2[C@](C)(COC(C)=O)[C@H](OC(C)=O)CC[C@@]2(C)[C@@H]1C[C@H](SC(=S)N(Cc1ccccc1)Cc1ccccc1)C1=CCOC1=O | 4.94 µM | 8.66 µM | 6.54 µM | 4.76 µM | 22.9 µM | 7.22 µM | 5.67 µM | 7.64 µM | 6.02 µM |

Now from value to compound, other results behind:

| IC50 (P388) | IC50 (KB) | IC50 (HT-29) | IC50 (MCF7) | IC50 (A549) | Compound | IC50 [1] | IC50 [2] | IC50 (HuCC-A1) | IC50 [3] |
| --- | --- | --- | --- | --- | --- | --- | --- | --- | --- |
| 5.74 µM | 18.9 µM | 7.06 µM | 6.05 µM | 27.9 µM | C=C1CC[C@@H]2[C@](C)(COC(C)=O)[C@H](OC(C)=O)CC[C@@]2(C)[C@@H]1C[C@H](SC(=S)N1CCN(c2ccccc2F)CC1)C1=CCOC1=O | 9.53 µM | 5.22 µM | 8.63 µM | 9.39 µM |
| 5.5 µM | 19.4 µM | 8.29 µM | 6.06 µM | 27.8 µM | C=C1CC[C@@H]2[C@](C)(COC(C)=O)[C@H](OC(C)=O)CC[C@@]2(C)[C@@H]1C[C@H](SC(=S)N1CCN(c2ccc(C)cc2)CC1)C1=CCOC1=O | 28 µM | 6.49 µM | 17.5 µM | 14.8 µM |
| 5.76 µM | 17.8 µM | 6.58 µM | 4.72 µM | 28.5 µM | C=C1CC[C@@H]2[C@](C)(COC(C)=O)[C@H](OC(C)=O)CC[C@@]2(C)[C@@H]1C[C@H](SC(=S)N1CCN(c2ccccc2OC)CC1)C1=CCOC1=O | 14.3 µM | 5.59 µM | 8.08 µM | 7.62 µM |
| 4.38 µM | 25 µM | 7.08 µM | 3.95 µM | 25.1 µM | C=C1CC[C@@H]2[C@](C)(COC(C)=O)[C@H](OC(C)=O)CC[C@@]2(C)[C@@H]1C[C@H](SC(=S)N1CCc2ccccc2C1)C1=CCOC1=O | 20.1 µM | 5.59 µM | 7.19 µM | 5.55 µM |
| 3.4 µM | 22.7 µM | 9.18 µM | 3.92 µM | 23.4 µM | C=C1CC[C@@H]2[C@](C)(COC(C)=O)[C@H](OC(C)=O)CC[C@@]2(C)[C@@H]1C[C@H](SC(=S)N1CCN(C(=O)C2COc3ccccc3O2)CC1)C1=CCOC1=O (stereo partly specified) | 25.5 µM | 6.16 µM | 17.3 µM | 5.59 µM |
| 4.8 µM | > 50 µM | 13.7 µM | 5.56 µM | 32.8 µM | C=C1CC[C@@H]2[C@](C)(COC(C)=O)[C@H](OC(C)=O)CC[C@@]2(C)[C@@H]1C[C@H](SC(=S)N1CCN(Cc2ccc(Cl)cc2)CC1)C1=CCOC1=O | 26.2 µM | 6.76 µM | 21.6 µM | 6.22 µM |
| 4.3 µM | 23.5 µM | 8.08 µM | 6.53 µM | 28.9 µM | C=C1CC[C@@H]2[C@](C)(COC(C)=O)[C@H](OC(C)=O)CC[C@@]2(C)[C@@H]1C[C@H](SC(=S)N1CCN(c2ccccc2)CC1)C1=CCOC1=O | 15.6 µM | 6.47 µM | 9.59 µM | 9.27 µM |
| 4.31 µM | 6.92 µM | 4.53 µM | 0.84 µM | 18 µM | C=C1CC[C@@H]2[C@](C)(COC(C)=O)[C@H](OC(C)=O)CC[C@@]2(C)[C@@H]1C[C@H](SC(=S)N1CCN(c2ncccn2)CC1)C1=CCOC1=O | 7.2 µM | 5.3 µM | 5.73 µM | 5.3 µM |
| 5.75 µM | 6 µM | 4.93 µM | 2.56 µM | 22.1 µM | C=C1CC[C@@H]2[C@](C)(COC(C)=O)[C@H](OC(C)=O)CC[C@@]2(C)[C@@H]1C[C@H](SC(=S)N1CCN(c2ccc(O)cc2)CC1)C1=CCOC1=O | 4.74 µM | 4.91 µM | 4.88 µM | 5.29 µM |
